Results: ChEMBL document CHEMBL1125391, “Syntheses and thymidylate synthase inhibitory activity of the poly-gamma-glutamyl conjugates of N-[5-[N-(3,4-dihydro-2-methyl-4-oxoquinazolin-6-ylmethyl)-N-methylamino ]-2-thenoyl]-L-glutamic acid (ICI D1694) and other quinazoline antifolates” (J Med Chem, 1992)

How the values were obtained:
Thymidylate synthase [1] = target: T1, Thymidylate synthase (Mus musculus, UniProt P07607); experiment: Compound was evaluated for inhibition of thymidylate synthase, partially purified from L1210 mouse leukemia cells that overproduce thymidylate synthase due to amplification of TS gene; details: read-out: Ki app
Thymidylate synthase [2] = target: T1, Thymidylate synthase; experiment: Inhibition of thymidylate synthase, partially purified from L1210 mouse leukemia cells overexpressing TS; assay type: cell-free; details: read-out: Ki app
Summary of the method: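 Enzyme partially purified from L1210 mouse leukemia cells that overproduce TS through TS gene amplification. Assayed by the previously described method with (±)-5,10-methylenetetrahydrofolic acid at 200 μM. Apparent Ki was calculated with the Goldstein equation for tight-binding inhibitors.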

[3] = target: Thymidylate synthase (Mus musculus) (UniProt P07607); experiment: Compound was evaluated for fold increase in Thymidylate synthase (TS) inhibition; assay type: functional
Sequence of Thymidylate synthase (Mus musculus) (P07607 whole entry, looked up): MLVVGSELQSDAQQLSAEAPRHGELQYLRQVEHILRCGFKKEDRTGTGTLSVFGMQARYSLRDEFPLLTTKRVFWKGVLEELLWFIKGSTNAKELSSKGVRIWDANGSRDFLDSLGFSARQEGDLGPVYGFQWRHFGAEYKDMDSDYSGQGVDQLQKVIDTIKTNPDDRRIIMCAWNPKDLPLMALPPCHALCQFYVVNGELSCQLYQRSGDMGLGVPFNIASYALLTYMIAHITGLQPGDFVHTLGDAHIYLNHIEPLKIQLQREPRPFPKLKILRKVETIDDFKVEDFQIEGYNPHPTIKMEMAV

T1 sequence (P07607 whole entry): as the sequence (P07607 whole entry, looked up) above

Ki (Thymidylate synthase [1])	Ki (Thymidylate synthase [2])	Fold increase [3]	Compound
418 nM			Cc1nc2ccc(CN(C)c3ccc(C(=O)N[C@@H](CCC(=O)O)C(=O)O)s3)cc2c(=O)[nH]1 [RALTITREXED]
	10.4 nM		C#CCN(Cc1ccc2nc(C)[nH]c(=O)c2c1)c1ccc(C(=O)N[C@@H](CCC(=O)O)C(=O)O)c(F)c1
	1 nM	64	C#CCN(Cc1ccc2nc(C)cc(Cl)c2c1)c1ccc(C(=O)N[C@@H](CCC(=O)N[C@@H](CCC(=O)N[C@@H](CCC(=O)O)C(=O)O)C(=O)O)C(=O)O)c(F)c1
		17	Cc1nc(O)c2cc(CN(C)c3ccc(C(=O)N[C@@H](CCC(=O)N[C@@H](CCC(=O)O)C(=O)O)C(=O)O)s3)ccc2n1
	4.69 nM	89	Cc1nc(O)c2cc(CN(C)c3ccc(C(=O)N[C@@H](CCC(=O)N[C@@H](CCC(=O)N[C@@H](CCC(=O)N[C@@H](CCC(=O)O)C(=O)O)C(=O)O)C(=O)O)C(=O)O)s3)ccc2n1
	24 nM		Cc1nc2ccc(CN(C)c3ccc(C(=O)N[C@@H](CCC(=O)N[C@@H](CCC(=O)O)C(=O)O)C(=O)O)s3)cc2c(=O)[nH]1
		56	Cc1nc(O)c2cc(CN(C)c3ccc(C(=O)N[C@@H](CCC(=O)N[C@@H](CCC(=O)N[C@@H](CCC(=O)O)C(=O)O)C(=O)O)C(=O)O)s3)ccc2n1
	0.59 nM	18	C#CCN(Cc1ccc2nc(C)nc(O)c2c1)c1ccc(C(=O)N[C@@H](CCC(=O)N[C@@H](CCC(=O)O)C(=O)O)C(=O)O)c(F)c1
		110	Cc1nc(O)c2cc(CN(C)c3ccc(C(=O)N[C@@H](CCC(=O)N[C@@H](CCC(=O)N[C@@H](CCC(=O)N[C@@H](CCC(=O)N[C@@H](CCC(=O)O)C(=O)O)C(=O)O)C(=O)O)C(=O)O)C(=O)O)s3)ccc2n1
	3.7 nM		Cc1nc2ccc(CN(C)c3ccc(C(=O)N[C@@H](CCC(=O)N[C@@H](CCC(=O)N[C@@H](CCC(=O)N[C@@H](CCC(=O)N[C@@H](CCC(=O)N[C@@H](CCC(=O)O)C(=O)O)C(=O)O)C(=O)O)C(=O)O)C(=O)O)C(=O)O)s3)cc2c(=O)[nH]1
	63.7 nM		C#CCN(Cc1ccc2nc(C)cc(Cl)c2c1)c1ccc(C(=O)N[C@@H](CCC(=O)O)C(=O)O)c(F)c1
	3.79 nM		Cc1nc2ccc(CN(C)c3ccc(C(=O)N[C@@H](CCC(=O)N[C@@H](CCC(=O)N[C@@H](CCC(=O)N[C@@H](CCC(=O)N[C@@H](CCC(=O)O)C(=O)O)C(=O)O)C(=O)O)C(=O)O)C(=O)O)s3)cc2c(=O)[nH]1
	7.52 nM		Cc1nc2ccc(CN(C)c3ccc(C(=O)N[C@@H](CCC(=O)N[C@@H](CCC(=O)N[C@@H](CCC(=O)O)C(=O)O)C(=O)O)C(=O)O)s3)cc2c(=O)[nH]1
		112	Cc1nc(O)c2cc(CN(C)c3ccc(C(=O)N[C@@H](CCC(=O)N[C@@H](CCC(=O)N[C@@H](CCC(=O)N[C@@H](CCC(=O)N[C@@H](CCC(=O)N[C@@H](CCC(=O)O)C(=O)O)C(=O)O)C(=O)O)C(=O)O)C(=O)O)C(=O)O)s3)ccc2n1
